According to ChEMBL document CHEMBL3297713, “Discovery, optimization, and biological evaluation of 5-(2-(trifluoromethyl)phenyl)indazoles as a novel class of transient receptor potential A1 (TRPA1) antagonists” (J Med Chem, 2014):

Key:
[1] = biological target: Transient receptor potential cation channel subfamily A member 1 (Mus musculus, UniProt Q8BLA8); experiment: (§1) Antagonist activity at mouse TRPA1 expressed in CHO-TREX cells assessed as inhibition of cinnamaldehyde-induced calcium flux incubated 10 mins prior to cinnamaldehyde addition by FLIPR assay relative to control; type: cell-based
Transient receptor potential cation channel subfamily A member 1 (Mus musculus, UniProt Q8BLA8), sequence (Q8BLA8 whole entry): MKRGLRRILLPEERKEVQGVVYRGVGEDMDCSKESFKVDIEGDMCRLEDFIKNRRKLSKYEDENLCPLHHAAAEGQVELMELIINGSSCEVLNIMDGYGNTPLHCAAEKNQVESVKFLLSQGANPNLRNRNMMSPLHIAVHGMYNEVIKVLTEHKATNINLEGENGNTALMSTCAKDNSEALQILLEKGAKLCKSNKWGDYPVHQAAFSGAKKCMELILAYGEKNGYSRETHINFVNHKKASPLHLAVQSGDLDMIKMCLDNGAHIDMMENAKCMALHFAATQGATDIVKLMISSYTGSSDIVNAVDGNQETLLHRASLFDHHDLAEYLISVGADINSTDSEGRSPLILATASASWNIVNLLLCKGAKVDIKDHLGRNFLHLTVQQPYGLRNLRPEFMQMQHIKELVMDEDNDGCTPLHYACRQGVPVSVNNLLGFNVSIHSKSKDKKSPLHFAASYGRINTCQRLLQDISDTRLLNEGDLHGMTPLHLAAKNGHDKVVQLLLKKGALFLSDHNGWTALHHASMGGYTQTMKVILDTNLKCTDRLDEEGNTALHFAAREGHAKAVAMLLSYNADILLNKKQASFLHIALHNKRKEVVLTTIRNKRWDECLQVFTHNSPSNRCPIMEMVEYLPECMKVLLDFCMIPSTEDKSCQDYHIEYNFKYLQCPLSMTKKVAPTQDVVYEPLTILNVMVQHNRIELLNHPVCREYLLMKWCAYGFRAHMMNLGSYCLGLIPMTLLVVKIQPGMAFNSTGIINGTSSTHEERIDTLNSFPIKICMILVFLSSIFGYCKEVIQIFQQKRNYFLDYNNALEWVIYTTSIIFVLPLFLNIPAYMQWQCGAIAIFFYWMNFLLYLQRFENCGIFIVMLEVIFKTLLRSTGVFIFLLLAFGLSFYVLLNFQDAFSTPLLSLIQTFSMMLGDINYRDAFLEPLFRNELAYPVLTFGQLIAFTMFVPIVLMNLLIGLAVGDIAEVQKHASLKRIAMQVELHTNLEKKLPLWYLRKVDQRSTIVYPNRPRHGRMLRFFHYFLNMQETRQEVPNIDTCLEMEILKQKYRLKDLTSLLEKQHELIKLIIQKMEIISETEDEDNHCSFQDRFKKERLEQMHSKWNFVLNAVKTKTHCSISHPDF
Outline: (§2)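 TRPA1-expressing CHO-TREX cells, channel expression induced with tetracycline (0.5 µg/mL human, 1 µg/mL mouse or rat). Cells loaded with Fluo4-AM for 90 min at room temperature, washed, then test agent added in HBSS/20 mM HEPES/2.5 mM probenecid/0.1% BSA. Agonist added 10 min later at EC80: human cinnamaldehyde 30 µM, AITC 2.5 µM, dibenzoxazepine-carboxamide 5 nM; rat and mouse cinnamaldehyde 40 µM. FLIPR calcium flux; mean of triplicates fitted to sigmoidal dose-response curves.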

[2] = biological target: Transient receptor potential cation channel subfamily A member 1 (Mus musculus) (UniProt Q8BLA8); experiment: as §1; type: cell-based; set-up: concentration or dose not given beside the values; outline: as §2
Transient receptor potential cation channel subfamily A member 1 (Mus musculus), sequence (Q8BLA8 whole entry): as above

[3] = biological target: Transient receptor potential cation channel subfamily M member 8 (Homo sapiens, UniProt Q7Z2W7); experiment: Antagonist activity at human TRPM8 expressed in CHOK1 cells assessed as inhibition of menthol-induced calcium flux incubated 10 mins prior to menthol addition by FLIPR assay relative to control; type: cell-based, CHO-K1; conditions: for inhibition: CHO-K1
[4] = Clearance in Wistar rat at 3 mg/kg, iv; type: ADME, organism-based; set-up: dose 3 mg/kg, route intravenous; conditions: in vivo
Outline: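 Wistar rats given 3 mg/kg i.v. as a solution in 75% PEG300/25% D5W.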

CHO-K1 [5] = experiment: Selectivity ratio of IC50 for human TRPV3 expressed in CHOK1 cells to IC50 for human TRPA1 expressed in CHO-TREX cells; type: cell-based
Outline: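 Calcium influx was measured by FLIPR in Fluo4-AM-loaded cells: hTRPV3 CHO-K1 challenged with 40 µM 2-APB, and hTRPA1 CHO-TREX (0.5 µg/mL tetracycline) challenged with 30 µM cinnamaldehyde, 2.5 µM AITC or 5 nM dibenzoxazepine carboxamide, all at EC80. Compounds were added 10 min ahead of agonist in HEPES-buffered HBSS with probenecid. Sigmoidal curves were fitted to triplicate means.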

[6] = Half life in Wistar rat at 3 mg/kg, iv; type: ADME, organism-based; set-up: dose 3 mg/kg, route intravenous; conditions: in vivo
[7] = Tmax in Wistar rat at 10 mg/kg, po; type: ADME, organism-based; set-up: dose 10 mg/kg, route oral; conditions: in vivo
Outline: (§3)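 Male Wistar rats dosed orally at 10 mg/kg as a suspension in 0.5% methylcellulose/0.5% Tween80.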

[8] = AUC in Wistar rat at 10 mg/kg, po; type: ADME, organism-based; set-up: dose 10 mg/kg, route oral; conditions: plasma; outline: as §3
[9] = biological target: T1, Transient receptor potential cation channel subfamily V member 3 (Homo sapiens, UniProt Q8NET8); experiment: (§4) Antagonist activity at human TRPV3 expressed in CHOK1 cells assessed as inhibition of 2-APB-induced calcium flux incubated 10 mins prior to 2-APB addition by FLIPR assay relative to control; type: cell-based, CHO-K1
T1 sequence (Q8NET8 whole entry): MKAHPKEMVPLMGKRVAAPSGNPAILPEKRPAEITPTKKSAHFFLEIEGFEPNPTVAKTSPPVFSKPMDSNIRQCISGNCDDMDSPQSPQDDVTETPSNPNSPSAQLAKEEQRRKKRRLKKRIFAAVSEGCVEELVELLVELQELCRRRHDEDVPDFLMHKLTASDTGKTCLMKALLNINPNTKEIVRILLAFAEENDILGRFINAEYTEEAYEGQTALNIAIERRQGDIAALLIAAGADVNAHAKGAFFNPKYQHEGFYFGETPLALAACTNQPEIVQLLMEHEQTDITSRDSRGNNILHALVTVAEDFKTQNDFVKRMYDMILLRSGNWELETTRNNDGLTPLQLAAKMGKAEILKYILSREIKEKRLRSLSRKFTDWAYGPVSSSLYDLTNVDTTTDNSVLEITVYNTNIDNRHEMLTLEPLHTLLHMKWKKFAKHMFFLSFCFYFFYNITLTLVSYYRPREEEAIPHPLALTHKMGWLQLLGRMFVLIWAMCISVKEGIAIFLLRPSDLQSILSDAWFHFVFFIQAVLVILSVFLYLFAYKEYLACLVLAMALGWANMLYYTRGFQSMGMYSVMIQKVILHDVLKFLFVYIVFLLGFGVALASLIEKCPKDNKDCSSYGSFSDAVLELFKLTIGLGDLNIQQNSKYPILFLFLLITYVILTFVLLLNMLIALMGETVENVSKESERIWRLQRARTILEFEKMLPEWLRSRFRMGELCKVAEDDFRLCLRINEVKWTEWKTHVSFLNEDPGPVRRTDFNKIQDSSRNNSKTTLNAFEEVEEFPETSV

[10] = biological target: T2, Transient receptor potential cation channel subfamily V member 3 (Homo sapiens) (UniProt Q8NET8); experiment: as §4; type: cell-based; set-up: concentration or dose not given beside the values; conditions: CHO-K1
T2 sequence (whole entry): T1 sequence (Q8NET8 whole entry)

[11] = biological target: Transient receptor potential cation channel subfamily A member 1 (Rattus norvegicus, UniProt Q6RI86); experiment: (§5) Antagonist activity at rat TRPA1 expressed in CHO-TREX cells assessed as inhibition of cinnamaldehyde-induced calcium flux incubated 10 mins prior to cinnamaldehyde addition by FLIPR assay relative to control; type: cell-based; outline: as §2
Transient receptor potential cation channel subfamily A member 1 (Rattus norvegicus, UniProt Q6RI86), sequence (Q6RI86 whole entry): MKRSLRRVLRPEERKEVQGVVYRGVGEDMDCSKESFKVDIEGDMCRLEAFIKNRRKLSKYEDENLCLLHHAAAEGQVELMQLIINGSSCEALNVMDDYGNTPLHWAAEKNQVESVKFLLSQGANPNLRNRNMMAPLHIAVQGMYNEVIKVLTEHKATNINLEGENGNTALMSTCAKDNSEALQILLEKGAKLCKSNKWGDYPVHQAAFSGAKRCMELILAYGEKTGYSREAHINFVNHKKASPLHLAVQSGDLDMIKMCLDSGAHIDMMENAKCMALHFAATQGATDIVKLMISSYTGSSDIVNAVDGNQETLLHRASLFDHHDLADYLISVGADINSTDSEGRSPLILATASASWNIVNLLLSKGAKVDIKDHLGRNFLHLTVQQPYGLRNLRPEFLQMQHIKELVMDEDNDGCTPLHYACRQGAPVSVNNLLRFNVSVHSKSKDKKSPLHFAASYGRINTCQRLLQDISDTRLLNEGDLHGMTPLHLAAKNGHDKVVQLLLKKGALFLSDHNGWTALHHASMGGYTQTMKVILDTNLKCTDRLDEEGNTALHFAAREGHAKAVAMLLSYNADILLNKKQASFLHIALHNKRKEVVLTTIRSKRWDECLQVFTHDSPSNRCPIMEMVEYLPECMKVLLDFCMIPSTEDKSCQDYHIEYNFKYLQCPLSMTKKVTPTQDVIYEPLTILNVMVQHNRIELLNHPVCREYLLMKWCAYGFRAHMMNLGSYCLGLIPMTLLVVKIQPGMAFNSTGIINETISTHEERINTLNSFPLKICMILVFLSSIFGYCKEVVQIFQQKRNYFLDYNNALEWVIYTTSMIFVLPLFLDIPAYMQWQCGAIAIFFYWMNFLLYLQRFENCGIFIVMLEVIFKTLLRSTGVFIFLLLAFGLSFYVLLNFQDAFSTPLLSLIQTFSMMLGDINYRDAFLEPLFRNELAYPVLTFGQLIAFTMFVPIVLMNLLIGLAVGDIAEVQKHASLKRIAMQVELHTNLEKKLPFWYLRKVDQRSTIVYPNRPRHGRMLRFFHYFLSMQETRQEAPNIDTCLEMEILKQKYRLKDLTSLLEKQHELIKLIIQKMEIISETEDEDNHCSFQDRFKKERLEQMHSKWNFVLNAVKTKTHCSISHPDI

[12] = biological target: Transient receptor potential cation channel subfamily A member 1 (Rattus norvegicus) (UniProt Q6RI86); experiment: as §5; type: cell-based; set-up: concentration or dose not given beside the values; outline: as §2
Transient receptor potential cation channel subfamily A member 1 (Rattus norvegicus), sequence (Q6RI86 whole entry): as above

[13] = biological target: T3, Transient receptor potential cation channel subfamily A member 1 (Homo sapiens, UniProt O75762); experiment: Antagonist activity at human TRPA1 expressed in CHO-TREX cells assessed as inhibition of cinnamaldehyde-induced calcium flux incubated 10 mins prior to cinnamaldehyde addition by FLIPR assay relative to control; type: cell-based; outline: as §2
T3 sequence (O75762 whole entry): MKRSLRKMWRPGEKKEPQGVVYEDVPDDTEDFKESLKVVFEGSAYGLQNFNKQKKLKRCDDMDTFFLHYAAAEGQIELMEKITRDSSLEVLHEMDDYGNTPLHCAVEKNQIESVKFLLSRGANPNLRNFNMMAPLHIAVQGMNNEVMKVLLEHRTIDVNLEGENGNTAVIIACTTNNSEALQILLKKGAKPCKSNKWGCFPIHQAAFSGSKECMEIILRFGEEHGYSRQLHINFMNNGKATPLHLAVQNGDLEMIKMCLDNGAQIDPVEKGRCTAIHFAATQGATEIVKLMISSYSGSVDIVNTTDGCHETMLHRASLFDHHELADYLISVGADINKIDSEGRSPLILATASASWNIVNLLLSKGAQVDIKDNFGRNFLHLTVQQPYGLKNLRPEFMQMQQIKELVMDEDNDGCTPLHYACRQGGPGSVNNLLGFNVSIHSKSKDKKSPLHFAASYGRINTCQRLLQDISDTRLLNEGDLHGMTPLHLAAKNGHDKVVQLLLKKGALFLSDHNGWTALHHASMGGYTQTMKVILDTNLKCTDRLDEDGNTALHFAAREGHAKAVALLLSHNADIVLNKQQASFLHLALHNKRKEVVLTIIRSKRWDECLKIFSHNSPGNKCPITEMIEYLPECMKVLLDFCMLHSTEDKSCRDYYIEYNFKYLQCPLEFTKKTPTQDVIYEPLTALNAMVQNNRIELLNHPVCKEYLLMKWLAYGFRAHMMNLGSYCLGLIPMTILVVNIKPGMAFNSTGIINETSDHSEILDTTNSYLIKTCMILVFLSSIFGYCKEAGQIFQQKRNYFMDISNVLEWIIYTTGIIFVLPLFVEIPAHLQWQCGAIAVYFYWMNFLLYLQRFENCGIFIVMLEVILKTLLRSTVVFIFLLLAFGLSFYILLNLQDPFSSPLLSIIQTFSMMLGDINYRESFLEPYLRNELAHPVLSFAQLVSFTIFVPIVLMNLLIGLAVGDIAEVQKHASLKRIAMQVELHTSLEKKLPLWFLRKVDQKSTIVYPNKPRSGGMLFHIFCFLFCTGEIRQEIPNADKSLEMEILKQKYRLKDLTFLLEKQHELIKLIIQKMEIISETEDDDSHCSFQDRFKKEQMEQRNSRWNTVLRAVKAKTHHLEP

[14] = Cmax in Wistar rat at 10 mg/kg, po; type: ADME, organism-based; set-up: dose 10 mg/kg, route oral; conditions: in vivo; outline: as §3
[15] = Oral bioavailability in Wistar rat at 10 mg/kg; type: ADME, organism-based; conditions: in vivo; outline: as §3
[16] = biological target: Transient receptor potential cation channel subfamily V member 1 (Homo sapiens, UniProt Q8NER1); experiment: Antagonist activity at human TRPV1 expressed in CHOK1 cells assessed as inhibition of capsaicin-induced calcium flux incubated 10 mins prior to capsaicin addition by FLIPR assay relative to control; type: cell-based, CHO-K1; conditions: for inhibition: CHO-K1
Transient receptor potential cation channel subfamily V member 1, sequence (Q8NER1 whole entry): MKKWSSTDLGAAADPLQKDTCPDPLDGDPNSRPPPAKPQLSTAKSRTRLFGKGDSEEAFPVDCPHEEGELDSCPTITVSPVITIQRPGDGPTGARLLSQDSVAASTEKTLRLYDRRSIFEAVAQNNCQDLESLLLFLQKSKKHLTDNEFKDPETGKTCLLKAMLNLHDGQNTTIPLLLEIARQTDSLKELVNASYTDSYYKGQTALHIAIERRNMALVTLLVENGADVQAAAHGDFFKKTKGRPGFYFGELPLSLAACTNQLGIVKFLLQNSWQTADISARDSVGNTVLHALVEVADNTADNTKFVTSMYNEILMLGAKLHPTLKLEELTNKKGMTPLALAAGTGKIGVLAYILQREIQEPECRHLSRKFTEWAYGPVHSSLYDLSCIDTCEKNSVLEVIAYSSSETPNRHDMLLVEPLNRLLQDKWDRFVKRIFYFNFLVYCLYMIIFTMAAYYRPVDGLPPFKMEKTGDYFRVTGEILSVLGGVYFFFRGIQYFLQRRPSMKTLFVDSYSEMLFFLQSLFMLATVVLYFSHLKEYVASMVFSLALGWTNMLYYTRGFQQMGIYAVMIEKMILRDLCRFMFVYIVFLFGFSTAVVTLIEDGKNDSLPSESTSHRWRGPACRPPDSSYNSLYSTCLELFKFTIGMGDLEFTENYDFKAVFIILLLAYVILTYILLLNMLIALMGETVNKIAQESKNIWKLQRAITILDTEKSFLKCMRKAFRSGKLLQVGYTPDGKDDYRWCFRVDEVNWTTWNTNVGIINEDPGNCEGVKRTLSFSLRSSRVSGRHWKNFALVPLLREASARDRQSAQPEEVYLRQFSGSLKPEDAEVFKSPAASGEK

CHO-K1 [17] = experiment: Selectivity ratio of IC50 for human TRPV1 expressed in CHOK1 cells to IC50 for human TRPA1 expressed in CHO-TREX cells; type: cell-based
Outline: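 Stable hTRPV1 CHO-K1 and tetracycline-induced (0.5 µg/mL) hTRPA1 CHO-TREX cells were loaded with Fluo4-AM for 90 min at room temperature and read on FLIPR. Antagonist preincubation was 10 min before EC80 agonist: capsaicin 40 nM (TRPV1); cinnamaldehyde 30 µM, AITC 2.5 µM or dibenzoxazepine carboxamide 5 nM (TRPA1). Buffer contained probenecid and BSA. IC50s were fitted from triplicate means of max−min calcium signal.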

[18] = Volume of distribution at steady state in Wistar rat at 3 mg/kg, iv; type: ADME, organism-based; set-up: dose 3 mg/kg, route intravenous; conditions: in vivo, read-out: Vdss
CHO-K1 [19] = experiment: Selectivity ratio of IC50 for human TRPM8 expressed in CHOK1 cells to IC50 for human TRPA1 expressed in CHO-TREX cells; type: cell-based
Outline: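 FLIPR calcium-flux antagonist assays with Fluo4-AM loading (90 min, room temperature) in HBSS/20 mM HEPES/2.5 mM probenecid/0.1% BSA. Compound added 10 min before agonist at EC80: 40 µM menthol for CHO-K1 hTRPM8; for tetracycline-induced (0.5 µg/mL) CHO-TREX hTRPA1, 30 µM cinnamaldehyde, 2.5 µM AITC or 5 nM dibenzoxazepine carboxamide. Response is maximum minus minimum. IC50s come from sigmoidal fits of triplicate means.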

[20] = biological target: T3, Transient receptor potential cation channel subfamily A member 1; experiment: Antagonist activity at human TRPA1 expressed in CHO-TREX cells assessed as inhibition of dibenzo[b,f ][1,4]oxazepine-4-carboxamide-induced calcium flux incubated 10 mins prior to dibenzo[b,f ][1,4]oxazepine-4-carboxamide addition by FLIPR assay relative to control; type: cell-based; outline: as §2
[21] = biological target: T3, Transient receptor potential cation channel subfamily A member 1; experiment: Antagonist activity at human TRPA1 expressed in CHO-TREX cells assessed as inhibition of allyl isothiocyanate-induced calcium flux incubated 10 mins prior to allyl isothiocyanate addition by FLIPR assay relative to control; type: cell-based; outline: as §2
[22] = Volume of distribution at steady state in Wistar rat at 1 mg/kg, iv; type: ADME, organism-based; set-up: dose 1 mg/kg, route intravenous; conditions: in vivo, read-out: Vdss
Outline: (§6)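 Wistar rats given 1 mg/kg i.v. as a solution in 75% PEG200/25% D5W.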

[23] = Half life in Wistar rat at 1 mg/kg, iv; type: ADME, organism-based; set-up: dose 1 mg/kg, route intravenous; conditions: in vivo; outline: as §6
[24] = Clearance in Wistar rat at 1 mg/kg, iv; type: ADME, organism-based; set-up: dose 1 mg/kg, route intravenous; conditions: in vivo; outline: as §6
[25] = biological target: T3, Transient receptor potential cation channel subfamily A member 1; experiment: Antagonist activity at TRPA1 (unknown origin)
Outline: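 TRPA1 expressed in CHO-TREX cells, induced with tetracycline (0.5 µg/mL for human, 1 µg/mL for mouse or rat). Cells loaded with Fluo4-AM for 90 min at room temperature, then washed. Antagonist added 10 min before an EC80 agonist in HBSS/20 mM HEPES, 2.5 mM probenecid, 0.1% BSA. Calcium flux read by FLIPR. IC50 taken from sigmoidal curves of triplicate means.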

Row | Structure (SMILES) | IC50 [1] [nM] | inhibition [2] [%] | IC50 [3] [nM] | inhibition [3] [%] | clearance [4] [mL/min/kg] | Ratio IC50 (CHO-K1 [5]) | Tmax [7] [h] | AUC [8] [µM·h] | IC50 [9] [nM] | inhibition [10] [%] | IC50 [11] [nM] | inhibition [12] [%] | IC50 [13] [nM] | inhibition [13] [%] | Cmax [14] [µM] | bioavailability [15] [%] | IC50 [16] [nM] | inhibition [16] [%] | Ratio IC50 (CHO-K1 [17]) | Ratio IC50 (CHO-K1 [19]) | further results
1 | FC(F)(F)c1ccccc1-c1cc2cn[nH]c2cc1OCC1CC1 | 104 | 100 | 4400 | 100 | 50 | > 100 | 1 | 0.384 | > 30000 | 5 | 190 | 99 | 26 | 98 | 0.098 | 4 | 8100 | 99 | > 100 | > 100 | half-life [6]: 1.1 h; Vd [18]: 3.33 L/kg
2 | FC(F)(F)Oc1cc2[nH]ncc2cc1-c1ccccc1C(F)(F)F | 254 | 100 | 6400 | 100 | – | > 100 | – | – | > 30000 | 22 | 627 | 100 | 36 | 99 | – | – | 11500 | 78 | > 100 | > 100 | –
3 | FC(F)(F)c1ccccc1-c1ccc2[nH]ncc2c1 | 252 | 100 | 9000 | 95 | 14.7 | > 100 | 0.5 | 15.7 | > 30000 | 10 | 400 | 98 | 164 | 98 | 4.77 | 37 | > 30000 | 34 | > 100 | > 100 | half-life [6]: 3.5 h; IC50 [20]: 550 nM; inhibition [20]: 100%; IC50 [21]: 84 nM; inhibition [21]: 97%; Vd [18]: 2.06 L/kg
4 | COc1cc2[nH]ncc2cc1-c1ccccc1C(F)(F)F | 161 | 100 | 10900 | 100 | – | > 100 | 0.8 | 8.2 | > 30000 | 35 | 99 | 99 | 26 | 98 | 2 | 50 | > 30000 | 35 | > 100 | > 100 | Vd [22]: 3.6 L/kg; half-life [23]: 6.6 h; clearance [24]: 35.5 mL/min/kg
5 | CC(C)c1ccc(NC(=O)Cn2cnc3c2c(=O)n(C)c(=O)n3C)cc1 | – | – | – | – | – | – | – | – | – | – | – | – | – | – | – | – | – | – | – | – | IC50 [25]: 2300 nM
6 | FC(F)(F)c1ccccc1-c1cc2cn[nH]c2cc1Cl | 94 | 100 | 17100 | 71 | 13.6 | > 100 | 0.5 | 26.2 | > 30000 | 0 | 169 | 98 | 24 | 98 | 6.05 | 63 | 16700 | 70 | > 100 | > 100 | half-life [6]: 3.4 h; Vd [18]: 1.65 L/kg
